# Experimental data published in PMC3166448 (Urology, 2011).
# “Also recorded” adds a separate entry of the source. Counter-ions that a name gives are not always drawn.
# Assays:
# [1] = test system: androgen-dependent and androgen-independent prostate cancer xenografts; settings: 3 (Solit et al); cited from earlier work
# [2] = test system: castration-resistant prostate cancer (CRPC); settings: cited from earlier work
# [3] = Plasma pharmacokinetics after first IPI-504 dose; format: in vivo, human; settings: for Time of peak plasma concentration: relative to the 30-minute infusion
# [4] = cited from earlier work
# [5] = test system: patients with castration-resistant prostate cancer (CRPC); assay: Phase 2 trial: treatment-emergent adverse events; format: in vivo, human
# [6] = 17-AAG: ref 5; IPI-504: ref 6; cited from earlier work
# [7] = twice-weekly; cited from earlier work
# [8] = test system: castration-resistant prostate cancer (CRPC); assay: Phase 2 trial: PSA response / antitumor outcome; format: in vivo, human
# Outline: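 Adults (>18 years) with progressive CRPC (two serial PSA rises or progressive radiographic metastases, serum testosterone < 50 […]). Group A was chemotherapy-naïve; Group B had radiographic metastases, progression on or intolerance to docetaxel, and ≤3 prior chemotherapy regimens. Test compound 400 mg/m2 given as a 30-min IV infusion on days 1, 4, 8 and 11 of 21-day cycles; later continuation allowed at 300 mg/m2.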
# [9] = test system: cytochrome P450 3A4 (CYP3A4); settings: in vitro; cited from earlier work
# [10] = plasma after first IPI-504 dose 400 mg/m^2 iv
# [11] = Grade ≥ 3, N=19, IPI-504 400 mg/m^2 iv
# [12] = TEAE in > 25% of study population, N=19
# [13] = any grade, N=19, IPI-504 400 mg/m^2 iv
# [14] = of the 19 patients enrolled and treated
structure (smiles),measurement,setting,value
"C=CCNC1=C2C[C@@H](C)C[C@H](OC)[C@H](O)[C@@H](C)/C=C(\C)[C@H](OC(N)=O)[C@@H](OC)/C=C\C=C(/C)C(=O)NC(=CC1=O)C2=O [17-AAG, 17-allylamine-17-demethoxygeldanamycin, reference compound]",Growth of prostate cancer xenografts,[1],dose-dependent growth inhibition
same,Antitumor activity in clinical trials in patients with CRPC,[2],negligible antitumor activity
same,Mean AUC0-∞,[3]; [10],"9,847 ng*hr/mL"
same,mean T1/2,[3]; [10],1.4 h
same,Time of peak plasma concentration,[3],at the end of the infusion
same,Hepatotoxicity in phase I trials,[4],dose limiting toxicity
CO[C@H]1/C=C/C=C(\C)C(=O)NC2=CC(=O)C(N)=C(C[C@@H](C)C[C@H](OC)[C@H](O)[C@@H](C)/C=C(\C)[C@@H]1OC(N)=O)C2=O [17-AG],mean T1/2,[3]; [10],5.2 h
same,Time of peak plasma concentration,[3],ranging from the end of the infusion to 1.5 hours post-infusion
same,Share of the total measured exposure,"[3]; sum of IPI-504, 17-AAG and 17-AG without adjustment for molecular weight",approximately 68%
"C=CCNc1c(O)cc2c(O)c1C[C@@H](C)C[C@H](OC)[C@H](O)[C@@H](C)/C=C(\C)[C@H](OC(N)=O)[C@@H](OC)/C=C\C=C(/C)C(=O)N2 [IPI-504, retaspimycin hydrochloride]",Grade 3 AST elevation in the patient who died of hepatic failure,"[5]; 1 day before hepatic failure, at study drug administration",339 U/L
same,AST elevation (Grade 4) in the second patient,"[5]; Cycle 1, Dose 2, from 32 U/L at baseline",863 U/L
same,ALT elevation (Grade 3) in the second patient,"[5]; Cycle 1, Dose 2, from a normal baseline level",659 U/L
same,AST elevation (Grade 3) in one patient,"[5]; Cycle 2, Dose 3, prompted study drug discontinuation, returned to normal 4 days later",397 U/L
same,"ALT Increased, patients with TEAE (Grade ≥ 3)",[5]; [11],1 (5) n (%)
same,"AST Increased, patients with TEAE (Grade ≥ 3)",[5]; [11],2 (11) n (%)
same,"Anemia, patients with TEAE (Grade ≥ 3)",[5]; [11],1 (5) n (%)
same,"Anorexia, patients with TEAE (Grade ≥ 3)",[5]; [11],1 (5) n (%)
same,"Anxiety, patients with TEAE (Grade ≥ 3)",[5]; [11],0 n (%)
same,"Arthralgia, patients with TEAE (Grade ≥ 3)",[5]; [11],0 n (%)
same,"Back Pain, patients with TEAE (Grade ≥ 3)",[5]; [11],1 (5) n (%)
same,"Constipation, patients with TEAE (Grade ≥ 3)",[5]; [11],0 n (%)
same,"Dehydration, patients with TEAE (Grade ≥ 3)",[5]; [11],3 (16) n (%)
same,"Diarrhea, patients with TEAE (Grade ≥ 3)",[5]; [11],1 (5) n (%)
same,"Fatigue, patients with TEAE (Grade ≥ 3)",[5]; [11],1 (5) n (%)
same,"Headache, patients with TEAE (Grade ≥ 3)",[5]; [11],0 n (%)
same,"Hypokalemia, patients with TEAE (Grade ≥ 3)",[5]; [11],0 n (%)
same,"Hyponatremia, patients with TEAE (Grade ≥ 3)",[5]; [11],2 (11) n (%)
same,"Infusion Site Pain, patients with TEAE (Grade ≥ 3)",[5]; [11],0 n (%)
same,"Musculoskeletal Pain, patients with TEAE (Grade ≥ 3)",[5]; [11],0 n (%)
same,"Myalgia, patients with TEAE (Grade ≥ 3)",[5]; [11],0 n (%)
same,"Nausea, patients with TEAE (Grade ≥ 3)",[5]; [11],1 (5) n (%)
same,"Pain in Extremity, patients with TEAE (Grade ≥ 3)",[5]; [11],0 n (%)
same,"Pneumonia, patients with TEAE (Grade ≥ 3)",[5]; [11],2 (11) n (%)
same,"Pyrexia, patients with TEAE (Grade ≥ 3)",[5]; [11],0 n (%)
same,"Vomiting, patients with TEAE (Grade ≥ 3)",[5]; [11],1 (5) n (%)
same,"Anorexia, share of study population",[5]; [12],26%
same,"Arthralgia, share of study population",[5]; [12],26%
same,"ALT Increased, patients with any TEAE",[5]; [13],2 (11) n (%)
same,"AST Increased, patients with any TEAE",[5]; [13],2 (11) n (%)
same,"Anemia, patients with any TEAE",[5]; [13],4 (21) n (%)
same,"Anorexia, patients with any TEAE",[5]; [13],5 (26) n (%)
same,"Anxiety, patients with any TEAE",[5]; [13],2 (11) n (%)
same,"Arthralgia, patients with any TEAE",[5]; [13],5 (26) n (%)
same,"Back Pain, patients with any TEAE",[5]; [13],2 (11) n (%)
same,"Constipation, patients with any TEAE",[5]; [13],4 (21) n (%)
same,"Dehydration, patients with any TEAE",[5]; [13],4 (21) n (%)
same,"Diarrhea, patients with any TEAE",[5]; [13],8 (42) n (%)
same,"Fatigue, patients with any TEAE",[5]; [13],6 (32) n (%)
same,"Headache, patients with any TEAE",[5]; [13],2 (11) n (%)
same,"Hypokalemia, patients with any TEAE",[5]; [13],2 (11) n (%)
same,"Hyponatremia, patients with any TEAE",[5]; [13],2 (11) n (%)
same,"Infusion Site Pain, patients with any TEAE",[5]; [13],4 (21) n (%)
same,"Musculoskeletal Pain, patients with any TEAE",[5]; [13],3 (16) n (%)
same,"Myalgia, patients with any TEAE",[5]; [13],3 (16) n (%)
same,"Pain in Extremity, patients with any TEAE",[5]; [13],4 (21) n (%)
same,"Pneumonia, patients with any TEAE",[5]; [13],2 (11) n (%)
same,"Pyrexia, patients with any TEAE",[5]; [13],3 (16) n (%)
same,"Vomiting, patients with any TEAE",[5]; [13],4 (21) n (%)
same,"Nausea, patients with any TEAE","[5]; any grade, N=19, IPI-504 400 mg/m^2 iv days 1, 4, 8, 11 of 21-day cycle",9 (47) n (%)
same,"Patients reported with treatment-emergent AEs (TEAEs), number",[5]; [14],18 patients
same,"Patients whose TEAEs resulted in death, percent",[5]; [14],11%
same,"Patients with CTCAE Grade 3 or higher TEAEs, number",[5]; [14],11 patients
same,"Patients with CTCAE Grade 3 or higher TEAEs, percent",[5]; [14],58%
same,Solubility,[6],water-soluble
same,Maximum tolerated dose as a single agent,[7],≥ 400 mg/m^2
same,Patients achieving ≥ 50% post-treatment decline in PSA (PSA response),"[8]; Groups A and B, N=19",No PSA responses; also recorded: No patients
same,PSA decline from baseline in one patient,[8]; one Group A (chemotherapy-naïve) patient,48%
same,Time on treatment of the patient with PSA decline,[8]; one Group A patient,9 cycles
same,Time on study until discontinuation due to disease progression,"[8]; one Group A patient, after the interim analysis",approximately 2 years
same,Overall antitumor activity,"[8]; single agent, 400 mg/m^2",minimal effect on PSA or tumor burden; also recorded: negligible antitumor activity
same,AUC,"[3]; human, in vivo, 400 mg/m^2",26400 ng·h/mL
same,AUC(0-inf),"[3]; human, in vivo, iv, 400 mg/m2",11700 ng·h/mL
same,Time of peak plasma concentration,[3],at the end of the infusion
same,Involvement of CYP3A4 in metabolism,[9],involved in the metabolism
